Measurements as given in publication PMC10872764 (Journal of controlled release : official journal of the …, 2023).

Key:
mouse lungs = assay: In vivo cytotoxicity; settings: mice, 2.5 mg/mL, 30 μl/mouse, nasal inhalation
Outline: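 Wild-type C57/Bl6 mice received 30 μl of a 2.5 mg/ml solution of self-assembled prodrug, or saline, by nasal inhalation. Lungs were collected 48 h later per methods (18 h per results). Tissue went to histopathology, apoptotic cell counts, immunofluorescence, and ELISA/qRT-PCR for proinflammatory cytokines. At least three mice per group; experiments repeated twice.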

[1] = test system: P. aeruginosa induced bacterial pneumonia; assay: P. aeruginosa induced bacterial pneumonia model, wild-type mice; type: in vivo, mouse; settings: wild-type mice infected with P. aeruginosa; treatment 18 h after inoculation
Outline: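 In wild-type C57BL/6 mice, P. aeruginosa was instilled intratracheally via tracheal intubation. Test compound (10 mg/kg) was given by nasal instillation 18 h after inoculation, and lungs were collected 30 h later (48 h post-infection). Lung sections were H&E-stained; n = 5 per group; one-way ANOVA with multiple comparisons.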

Water solubility = type: physicochemical
[2] = cited from earlier work
ACE2 [3] = target: T1, ACE2 (Homo sapiens, UniProt Q9BYF1); assay: Activity of recombinant ACE2 with Zn chelation by DTPA; type: biochemical; settings: 25 μg/mL H4 (200 ng/mL elsewhere in the source), 25 mM DTPA, 37 °C
Outline: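 Human recombinant ACE2 was incubated at 37 °C with or without test compound (25 μg/mL in methods; 200 ng/mL in legend). Free Zn was depleted with 25 mM DTPA. Activity was read by fluorogenic Mca-YVADAPK(Dnp)-OH cleavage (ex 330/em 405 nm) in MES/NaCl/ZnCl2/Brij-35 buffer, pH 6.5. Each dot is one treatment well; one-way ANOVA.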
Target sequence in this assay (Q9BYF1 18-805): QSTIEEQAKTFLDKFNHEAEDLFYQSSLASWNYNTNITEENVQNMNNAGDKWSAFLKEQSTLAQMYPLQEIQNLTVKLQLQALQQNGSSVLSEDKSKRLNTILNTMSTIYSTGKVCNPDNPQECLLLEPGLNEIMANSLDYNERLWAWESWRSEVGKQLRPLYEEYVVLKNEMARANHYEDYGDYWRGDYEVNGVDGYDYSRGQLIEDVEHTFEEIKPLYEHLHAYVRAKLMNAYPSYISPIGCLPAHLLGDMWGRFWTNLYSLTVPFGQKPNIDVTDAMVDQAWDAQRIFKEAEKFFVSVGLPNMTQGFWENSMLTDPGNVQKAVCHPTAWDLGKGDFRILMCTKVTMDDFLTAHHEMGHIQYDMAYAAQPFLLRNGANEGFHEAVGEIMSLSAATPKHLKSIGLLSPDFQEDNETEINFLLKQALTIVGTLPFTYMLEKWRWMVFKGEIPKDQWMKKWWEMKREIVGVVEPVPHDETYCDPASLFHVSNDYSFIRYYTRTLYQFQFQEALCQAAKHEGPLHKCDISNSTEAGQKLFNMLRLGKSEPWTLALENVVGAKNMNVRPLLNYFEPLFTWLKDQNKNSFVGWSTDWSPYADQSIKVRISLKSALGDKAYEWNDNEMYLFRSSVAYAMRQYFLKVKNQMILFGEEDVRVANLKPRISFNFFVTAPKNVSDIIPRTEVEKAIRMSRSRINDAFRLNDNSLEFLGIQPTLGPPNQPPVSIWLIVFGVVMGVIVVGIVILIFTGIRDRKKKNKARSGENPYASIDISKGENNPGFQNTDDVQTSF

[4] = test system: P. aeruginosa induced bacterial pneumonia; assay: P. aeruginosa induced bacterial pneumonia model, global ACE2 knockout; type: in vivo, mouse; settings: Ace2-/- mice infected with P. aeruginosa, H4 treatment, n = 3
Outline: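 Ace2−/− mice were given P. aeruginosa by intratracheal instillation via tracheal intubation, with test compound 18 h after inoculation and samples taken 30 h later; n = 3 per group. Endpoints: body weight at sacrifice, lung H&E, lung IFNγ, MPO immunofluorescence, and BAL flow cytometry (Fc block 20 min at 4 °C, viability dye, CD45+CD11b+Ly6G+ live cells).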

ACE2 [5] = target: T1, ACE2; assay: ACE2 activity in culture medium of Calu-3 cells; type: cell-based
Target sequence in this assay (Q9BYF1 18-708 limits assumed): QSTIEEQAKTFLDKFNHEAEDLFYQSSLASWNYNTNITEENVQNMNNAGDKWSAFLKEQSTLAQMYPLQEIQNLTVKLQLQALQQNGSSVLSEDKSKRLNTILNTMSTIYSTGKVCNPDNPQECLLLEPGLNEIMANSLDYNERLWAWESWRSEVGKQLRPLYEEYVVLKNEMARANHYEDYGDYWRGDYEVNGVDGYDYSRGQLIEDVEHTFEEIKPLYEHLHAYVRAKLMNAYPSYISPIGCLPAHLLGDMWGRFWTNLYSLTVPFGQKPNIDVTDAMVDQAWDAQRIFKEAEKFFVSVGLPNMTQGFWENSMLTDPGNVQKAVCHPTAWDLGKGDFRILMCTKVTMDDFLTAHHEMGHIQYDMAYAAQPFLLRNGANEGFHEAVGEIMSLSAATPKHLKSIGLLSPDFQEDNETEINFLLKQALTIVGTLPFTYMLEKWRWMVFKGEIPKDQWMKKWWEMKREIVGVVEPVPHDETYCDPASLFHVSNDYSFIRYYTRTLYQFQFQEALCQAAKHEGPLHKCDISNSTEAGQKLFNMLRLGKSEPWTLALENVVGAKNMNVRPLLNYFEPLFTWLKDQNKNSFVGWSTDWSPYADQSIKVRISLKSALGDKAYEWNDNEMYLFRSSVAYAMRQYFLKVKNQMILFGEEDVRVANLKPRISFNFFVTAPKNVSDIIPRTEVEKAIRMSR

ACE2 gene expression = assay: ACE2 mRNA in Calu-3 cells by quantitative real-time PCR; type: cell-based, human; settings: 25 μg/mL H4, varying durations

Compound: H4-Succinic Acid-Val-Val-Glu-Glu-NH2 [H4 prodrug]
- toxicity in the lungs (mouse lungs): non-detectable toxicity
- pro-inflammatory cytokine levels in lung tissues (mouse lungs; ELISA and qRT-PCR): no surge in pro-inflammatory cytokine levels
- lung histopathology (H&E) [1]: enhanced histology
- solubility in water compared with H4 (Water solubility; photographs of aqueous solutions at 1 mg/mL (Fig. 4B)): improved solubility in water

Compound: CC(=O)NCC(=O)O.CC(=O)NCC(=O)O.N=C(N)c1ccc(N=NNc2ccc(C(=N)N)cc2)cc1 [DIZE, diminazene aceturate]
- toxicity [2]: high toxicity

Compound: O=C(O)CN(CCN(CC(=O)O)CC(=O)O)CCN(CC(=O)O)CC(=O)O [DTPA, diethylenetriaminepentaacetic acid]
- ACE2 activity of recombinant ACE2 (ACE2 [3]): substantially diminishes ACE2 activity

Compound: C[C@]12CC[C@@H]3c4ccc(O)cc4CC[C@H]3[C@@H]1C[C@@H](O)[C@@H]2O [H4]
- body weight recovery [4]: no discernible effects
- lung histopathology (H&E) [4]: no discernible effects
- neutrophil infiltration into the lungs (BAL flow cytometry, MPO staining) [4]: did not diminish neutrophil infiltration
- production of MIP-2 [4]: nor did it decrease the production of MIP-2
- proinflammatory cytokine IFNγ in lung tissue [4]: no discernible effects
- lung histopathology (H&E) [1]: alleviated histopathology
- ACE2 activity of recombinant ACE2 (ACE2 [3]): restore the ACE2 activity that had been inhibited by DTPA
- plateau of ACE2 activity enhancement (ACE2 [5]): around 50 μg/mL
- concentration range in which ACE2 activity is notably augmented (ACE2 [5]; 0–500 μg/ml, 18 h, 37 °C, culture medium): 5 to 50 µg/mL
- mid-effective concentration for enhancing ACE2 activity (ACE2 [5]; dose-dependent): 10 to 30 µg/mL
- ACE2 mRNA levels (ACE2 gene expression): did not induce ACE2 gene expression
- dissolution in water (Water solubility; water, 25 °C, no method or source printed): 0.5 mg/mL

Compound: Cc1ccc(S(=O)(=O)Oc2ccc3oc4c(CO)ccc(NCCN(C)C)c4c(=O)c3c2)cc1 [XNT, xanthenone]
- toxicity [2]: high toxicity
